From ChEMBL document CHEMBL1146216, “Synthesis and biological activity of a gemcitabine phosphoramidate prodrug” (J Med Chem, 2007)

How the values were obtained:
[1] = Ratio of growth inhibition of H292 cells by drug to 2'-2'-difluorodeoxycytidine; assay type: functional, Homo sapiens
CCRF-CEM [2] = test: Ratio of growth inhibition of CEM cells by drug to 2'-2'-difluorodeoxycytidine; assay type: functional, Homo sapiens
A2780 [3] = test: Growth inhibition of A2780 cells by SRB assay; assay type: functional, cell-based; conditions: Homo sapiens
Method in brief: (§1)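 Cells seeded at 5000/well and exposed to a range of drug concentrations for 72 h at 37 °C, 5% CO2, then read by SRB. A2780 and its dCK-deficient variant AG6000 were grown in DMEM; A549, H292 and H460 in RPMI; both media had 10% FCS and 20 mM HEPES. OD was read at 540 or 492 nm. Relative growth = (ODtreated − ODzero)/(ODcontrol − ODzero) × 100%, with ODzero taken at drug addition.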

HOP-92 = test: Growth inhibition in HOP92 cells; assay type: functional; conditions: Homo sapiens
SF-539 = test: Growth inhibition of SF539 cells; assay type: functional; conditions: Homo sapiens
PC-3 = test: Growth inhibition of PC3 cells; assay type: functional; conditions: Homo sapiens
SNB-19 = test: Growth inhibition of SNB19 cells; assay type: functional; conditions: Homo sapiens
A2780 [4] = test: Ratio of growth inhibition of A2780 cells by drug to 2'-2'-difluorodeoxycytidine; assay type: functional, Homo sapiens
TK-10 = test: Growth inhibition of TK10 cells; assay type: functional; conditions: Homo sapiens
SF-268 = test: Growth inhibition of SF268 cells; assay type: functional; conditions: Homo sapiens
IGROV-1 = test: Growth inhibition in IGROV1 cells; assay type: functional; conditions: Homo sapiens
CCRF-CEM [5] = test: Growth inhibition of CEM cells by MTT assay; conditions: Homo sapiens
UACC-257 = test: Growth inhibition of UACC257 cells; assay type: functional; conditions: Homo sapiens
LOX IMVI = test: Growth inhibition of LOX IMVI cells; assay type: functional; conditions: Homo sapiens
NCI-H460 [6] = test: Growth inhibition of H460 cells by SRB assay in presence of dipyridamole; assay type: functional, cell-based; conditions: Homo sapiens
Method in brief: (§2)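 SRB growth assay run with the nucleoside transport inhibitor dipyridamole at 1 µM final. Cells were seeded at 5000/well and exposed to a range of drug concentrations for 72 h at 37 °C, 5% CO2. Media: DMEM for A2780 and the dCK-deficient AG6000; RPMI for A549, H292 and H460; each with 10% FCS and 20 mM HEPES. Relative growth was calculated against ODzero and untreated controls.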

UACC-62 = test: Growth inhibition of UACC62 cells; assay type: functional; conditions: Homo sapiens
[7] = Growth inhibition of H292 cells by SRB assay; assay type: functional, cell-based; conditions: Homo sapiens, NCI-H292; method in brief: as §1
EKVX = test: Growth inhibition in EKVX cells; assay type: functional; conditions: Homo sapiens
OVCAR-3 = test: Growth inhibition of OVCAR-3 cells; assay type: functional; conditions: Homo sapiens
CCRF-CEM [8] = test: Growth inhibition of dCK deficient CEM cells by MTT assay; conditions: Homo sapiens
SW1573 [9] = test: Ratio of growth inhibition of SW1573 cells by drug to 2'-2'-difluorodeoxycytidine; assay type: functional, Homo sapiens
CAKI-1 = test: Growth inhibition in CAKI1 cells; assay type: functional; conditions: Homo sapiens
A549 [10] = test: Growth inhibition of A549 cells by SRB assay; assay type: functional, cell-based; conditions: Homo sapiens; method in brief: as §1
A549 [11] = test: Growth inhibition of A549 cells by SRB assay in presence of dipyridamole; assay type: functional, cell-based; conditions: Homo sapiens; method in brief: as §2
SW-620 = test: Growth inhibition of SW620 cells; assay type: functional; conditions: Homo sapiens
MOLT-4 = test: Growth inhibition of MOLT4 cells; assay type: functional; conditions: Homo sapiens
[12] = Growth inhibition of AG6000 cells by SRB assay; assay type: functional, cell-based; conditions: Homo sapiens; method in brief: as §1
OVCAR-8 = test: Growth inhibition of OVCAR8 cells; assay type: functional; conditions: Homo sapiens
OVCAR-5 = test: Growth inhibition of OVCAR5 cells; assay type: functional; conditions: Homo sapiens
NCI-H460 [13] = test: Ratio of growth inhibition of H460 cells by drug to 2'-2'-difluorodeoxycytidine; assay type: functional, Homo sapiens
NCI-H460 [14] = test: Growth inhibition of NCI-H460 cells; assay type: functional; conditions: Homo sapiens
NCI-H460 [15] = test: Growth inhibition of H460 cells by SRB assay; assay type: functional, cell-based; conditions: Homo sapiens; method in brief: as §1
CCRF-CEM [16] = test: Ratio of growth inhibition of dCK deficient CEM cells by drug to 2'-2'-difluorodeoxycytidine; assay type: functional, Homo sapiens
KM12 = test: Growth inhibition of KM12 cells; assay type: functional; conditions: Homo sapiens
SK-MEL-28 = test: Growth inhibition of SK-MEL-28 cells; assay type: functional; conditions: Homo sapiens
[17] = Ratio of growth inhibition of AG6000 cells by drug to 2'-2'-difluorodeoxycytidine; assay type: functional, Homo sapiens
NCI/ADR-RES = test: Growth inhibition of NCI/ADR-RES cells; assay type: functional; conditions: Homo sapiens
A549 [18] = test: Ratio of growth inhibition of A549 cells by drug to 2'-2'-difluorodeoxycytidine; assay type: functional, Homo sapiens
[19] = Growth inhibition of AG6000 cells by SRB assay in presence of dipyridamole; assay type: functional, cell-based; conditions: Homo sapiens; method in brief: as §2
NCI-H23 = test: Growth inhibition of NCI-H23 cells; assay type: functional; conditions: Homo sapiens
SK-MEL-5 = test: Growth inhibition of SK-MEL-5 cells; assay type: functional; conditions: Homo sapiens
NCI-H522 = test: Growth inhibition of NCI-H522 cells; assay type: functional; conditions: Homo sapiens
CCRF-CEM [20] = test: Growth inhibition of dCK deficient CEM cells by MTT assay in presence of dipyridamole; conditions: Homo sapiens
SNB-75 = test: Growth inhibition of SNB75 cells; assay type: functional; conditions: Homo sapiens
HOP-62 = test: Growth inhibition in HOP62 cells; assay type: functional; conditions: Homo sapiens
CCRF-CEM [21] = test: Growth inhibition of CEM cells by MTT assay in presence of dipyridamole; conditions: Homo sapiens
A2780 [22] = test: Growth inhibition of A2780 cells by SRB assay in presence of dipyridamole; assay type: functional, cell-based; conditions: Homo sapiens; method in brief: as §2
SN12C = test: Growth inhibition of SN12C cells; assay type: functional; conditions: Homo sapiens
786-0 = test: Growth inhibition in 786-0 cells; assay type: functional; conditions: Homo sapiens
HCT-15 = test: Growth inhibition in HCT15 cells; assay type: functional; conditions: Homo sapiens
SK-MEL-2 = test: Growth inhibition of SK-MEL-2 cells; assay type: functional; conditions: Homo sapiens
MDA-MB-231 = test: Growth inhibition of MDA-MB-231 cells; assay type: functional; conditions: Homo sapiens
SW1573 [23] = test: Growth inhibition of SW1573 cells by SRB assay; assay type: functional, cell-based; conditions: Homo sapiens
Method in brief: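 SW1573 NSCLC cells grown in DMEM with 10% FCS and 20 mM HEPES at 37 °C, 5% CO2. Seeded at 5000 cells/well and exposed to a range of drug concentrations for 72 h, then SRB assay. OD read at 540 or 492 nm. Relative growth = (ODtreated − ODzero)/(ODcontrol − ODzero) × 100%, with ODzero taken at drug addition.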

NCI-H322M = test: Growth inhibition of NCI-H322M cells; assay type: functional; conditions: Homo sapiens
ACHN = test: Growth inhibition in ACHN cells; assay type: functional; conditions: Homo sapiens
[24] = Growth inhibition of H292 cells by SRB assay in presence of dipyridamole; assay type: functional, cell-based; conditions: Homo sapiens, NCI-H292; method in brief: as §2
SW1573 [25] = test: Growth inhibition of SW1573 cells by SRB assay in presence of dipyridamole; assay type: functional, cell-based; conditions: Homo sapiens
Method in brief: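 SW1573 cells cultured in DMEM, 10% FCS, 20 mM HEPES, 37 °C, 5% CO2. Plated at 5000 cells/well and given graded drug concentrations with the nucleoside transport inhibitor dipyridamole at 1 µM final, for 72 h. SRB read-out at OD 540 or 492 nm. Growth is expressed relative to time-zero and untreated wells.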

K562 = test: Growth inhibition of K562 cells; assay type: functional; conditions: Homo sapiens
U-251 = test: Growth inhibition of U251 cells; assay type: functional; conditions: Homo sapiens
UO-31 = test: Growth inhibition of UO31 cells; assay type: functional; conditions: Homo sapiens
[26] = Growth inhibition in HS 578T cells; assay type: functional; conditions: Homo sapiens
SF-295 = test: Growth inhibition of SF295 cells; assay type: functional; conditions: Homo sapiens
DU-145 = test: Growth inhibition in DU145 cells; assay type: functional; conditions: Homo sapiens
SK-OV-3 = test: Growth inhibition of SKOV3 cells; assay type: functional; conditions: Homo sapiens
NCI-H226 = test: Growth inhibition of NCI-H226 cells; assay type: functional; conditions: Homo sapiens
A498 = test: Growth inhibition in A498 cells; assay type: functional; conditions: Homo sapiens
HT-29 = test: Growth inhibition in HT29 cells; assay type: functional; conditions: Homo sapiens
HCT-116 = test: Growth inhibition in HCT116 cells; assay type: functional; conditions: Homo sapiens
M14 = test: Growth inhibition of M14 cells; assay type: functional; conditions: Homo sapiens
COLO 205 = test: Growth inhibition in COLO 205 cells; assay type: functional; conditions: Homo sapiens
MCF7 = test: Growth inhibition of MCF7 cells; assay type: functional; conditions: Homo sapiens
BT-549 = test: Growth inhibition in BT549 cells; assay type: functional; conditions: Homo sapiens
A549 [27] = test: Growth inhibition in A549 cells; assay type: functional; conditions: Homo sapiens
MDA-MB-435 = test: Growth inhibition of MDA-MB-435 cells; assay type: functional; conditions: Homo sapiens

With CN(CCCCCl)P(=O)(OCc1ccc([N+](=O)[O-])o1)OC[C@H]1O[C@@H](n2ccc(N)nc2=O)C(F)(F)[C@@H]1O (some centres undefined) the “Ratio IC50” value [1] was 2.8, the “Ratio IC50” value (CCRF-CEM [2]) was 15 and the IC50 (A2780 [3]) was 0.008 µM. It also gave a GI50 (HOP-92) of 0.15 µM, a GI50 (SF-539) of 0.042 µM and a GI50 (PC-3) of 1.8 µM. For the same compound, the GI50 (SNB-19) was 0.26 µM, the “Ratio IC50” value (A2780 [4]) was 5.3 and the GI50 (TK-10) was 1.5 µM. For the same compound, the GI50 (SF-268) was 0.26 µM, the GI50 (IGROV-1) was 14 µM and the IC50 (CCRF-CEM [5]) was 2 µM. For the same compound, the GI50 (UACC-257) was 17 µM, the GI50 (LOX IMVI) was 0.76 µM and the IC50 (NCI-H460 [6]) was > 0.5 µM. It also gave a GI50 (UACC-62) of 1.1 µM, an IC50 [7] of 0.037 µM and a GI50 (EKVX) of 2.5 µM. The GI50 (OVCAR-3) was 3.2 µM, the IC50 (CCRF-CEM [8]) was 13 µM and the “Ratio IC50” value (SW1573 [9]) was 5.8. For the same compound, the GI50 (CAKI-1) was 0.22 µM, the IC50 (A549 [10]) was 0.079 µM and the IC50 (A549 [11]) was > 0.5 µM. It also gave a GI50 (SW-620) of 38 µM, a GI50 (MOLT-4) of 0.77 µM and an IC50 [12] of 5 µM. For the same compound, the GI50 (OVCAR-8) was 0.11 µM, the GI50 (OVCAR-5) was 1.9 µM and the “Ratio IC50” value (NCI-H460 [13]) was 7.7. For the same compound, the GI50 (NCI-H460 [14]) was 0.3 µM, the IC50 (NCI-H460 [15]) was 0.077 µM and the “Ratio IC50” value (CCRF-CEM [16]) was 0.26. For the same compound, the GI50 (KM12) was 15 µM, the GI50 (SK-MEL-28) was 20 µM and the “Ratio IC50” value [17] was 0.25. The GI50 (NCI/ADR-RES) was 0.23 µM, the “Ratio IC50” value (A549 [18]) was 5.6 and the IC50 [19] was 6 µM. It also gave a GI50 (NCI-H23) of 0.074 µM, a GI50 (SK-MEL-5) of 3.2 µM and a GI50 (NCI-H522) of 15 µM. The IC50 (CCRF-CEM [20]) was 17 µM, the GI50 (SNB-75) was 13 µM and the GI50 (HOP-62) was 0.5 µM. For the same compound, the IC50 (CCRF-CEM [21]) was 4 µM, the IC50 (A2780 [22]) was 0.4 µM and the GI50 (SN12C) was 0.49 µM. The GI50 (786-0) was 0.062 µM, the GI50 (HCT-15) was 54 µM and the GI50 (SK-MEL-2) was 80 µM. The GI50 (MDA-MB-231) was 25 µM, the IC50 (SW1573 [23]) was 0.092 µM and the GI50 (NCI-H322M) was 3.5 µM. For the same compound, the GI50 (ACHN) was 0.038 µM, the IC50 [24] was 0.33 µM and the IC50 (SW1573 [25]) was > 0.5 µM. The GI50 (K562) was 13 µM, the GI50 (U-251) was 0.78 µM and the GI50 (UO-31) was 0.4 µM. The GI50 [26] was 46 µM, the GI50 (SF-295) was 0.88 µM and the GI50 (DU-145) was 0.19 µM. The GI50 (SK-OV-3) was 2.2 µM, the GI50 (NCI-H226) was 16 µM and the GI50 (A498) was 5.8 µM. For the same compound, the GI50 (HT-29) was 30 µM, the GI50 (HCT-116) was 1.1 µM and the GI50 (M14) was 0.054 µM. The GI50 (COLO 205) was 7.5 µM, the GI50 (MCF7) was 0.45 µM and the GI50 (BT-549) was 1.6 µM. For the same compound, the GI50 (A549 [27]) was 0.73 µM and the GI50 (MDA-MB-435) was 0.47 µM.
